Published values of several laboratories.
Compare with care: the assays were run in different laboratories.
MEP1B: Meprin A subunit beta (MEP1B, Homo sapiens, UniProt Q16820)
F2: Prothrombin (F2, Homo sapiens, UniProt P00734)
Dihydroorotate dehydrogenase, mitochondrial, putative: Dihydroorotate dehydrogenase, mitochondrial, putative (Plasmodium vivax, UniProt A5K1N1)
HDAC6: Protein deacetylase HDAC6 (HDAC6, Homo sapiens, UniProt Q9UBN7)
PDE4D: 3',5'-cyclic-AMP phosphodiesterase 4D (PDE4D, Homo sapiens, UniProt Q08499)
CDK7 with cyclin H: Cyclin-dependent kinase 7, with cyclin H (CDK7, Homo sapiens, UniProt P50613)
KCNK18: Potassium channel subfamily K member 18 (KCNK18, Homo sapiens, UniProt Q7Z418)
GRM7: Metabotropic glutamate receptor 7 (GRM7, Homo sapiens, UniProt Q14831)

SMILES	target	test	conditions	IC50 [µM]
O=C(CCN(Cc1ccc2c(c1)OCO2)Cc1ccc(Cl)cc1F)NO	MEP1B	enzyme activity, inhibitor	–	0.96
CC[C@H](C)[C@H](NC(C)=O)C(=O)N[C@@H](CCC(=O)O)C(=O)N[C@H](C(=O)N[C@H](C=O)CC(=O)O)[C@@H](C)O	Caspase-10 (CASP10, Homo sapiens, UniProt Q92851)	enzyme activity, inhibitor	–	0.0125
CC(C)Cc1ncc(Cc2ccc(O)cc2)[nH]c1=O	Calpain-1 catalytic subunit (CAPN1, Homo sapiens, UniProt P07384)	enzyme activity, inhibitor	–	3.9
COc1cc(/C=N/n2c(C)nc3ccc(C)cc3c2=O)ccc1OCc1ccccc1	F2	enzyme activity, inhibitor	–	26.6
Cc1nc(Nc2ccc(S(F)(F)(F)(F)F)cc2)c2c(C(F)(F)F)noc2n1	Dihydroorotate dehydrogenase, mitochondrial, putative	enzyme activity, inhibitor, absorbance	–	0.066
CCCC[C@H](NC(=O)C1CN(C)C1)c1ncc(-c2cc3ccccc3nc2OC)[nH]1	HDAC6	enzyme activity, inhibitor	–	1.1
CC(C)(C)n1nc(-c2ccc3nc(OC4CC4)ccc3c2)c(C(N)=O)c1N	Mitogen-activated protein kinase 1 (MAPK1, Homo sapiens, UniProt P28482)	cell-free assay	–	> 10
CC(C)n1c(/C=C/C(O)CC(O)CC(=O)O)c(-c2ccc(F)cc2)c2ccccc21 (stereo not drawn)	3-hydroxy-3-methylglutaryl-coenzyme A reductase (HMGCR, Homo sapiens, UniProt P04035)	enzyme activity, inhibitor, absorbance	–	0.173
CN(C)CC#Cc1ccc2[nH]c3c(c2c1)-c1nc(N)ncc1CCC3	Cyclin-dependent kinase 7 (CDK7, Homo sapiens, UniProt P50613)	enzyme activity, inhibitor, radiometric	–	> 10
COc1ccc(C2=NN(C3CCCCCC3)C(=O)[C@@H]3CC=CC[C@H]23)cc1-c1ccc(C(=O)NCC(N)=O)cc1 (relative stereo)	PDE4D	enzyme activity, inhibitor	–	0.251
OCc1ccc2c(c1C#Cc1ccc(O)cc1)C(c1ccc(O)cc1)(c1ccc(O)cc1)c1cc(O)ccc1-2	PDE4D	enzyme activity, inhibitor	–	0.267
COc1cc(NCC(=O)Nn2c(C)nc3ccc(Cl)cc3c2=O)cc(OC)c1OC	F2	enzyme activity, inhibitor	–	63.5
Cc1nc(Nc2ccc(C)c(Cl)c2)c2c(C)noc2n1	Dihydroorotate dehydrogenase, mitochondrial, putative	enzyme activity, inhibitor, absorbance	–	0.26
Cc1nc2ccccc2n1Cc1c(F)c(F)c(C(=O)NO)c(F)c1F	HDAC6	enzyme activity, inhibitor	–	3.5
Cc1nc2ccc(Br)cc2c(=O)n1/N=C/c1ccc(C(=O)O)cc1	F2	enzyme activity, inhibitor	–	48.6
O=C(CCN(Cc1ccncc1)Cc1ccc(Cl)c(O)c1F)NO	MEP1B	enzyme activity, inhibitor	–	0.703
Cc1nc(NC2CCc3cc(Br)ccc3C2)c2c(C)noc2n1 (stereo not drawn)	Dihydroorotate dehydrogenase, mitochondrial, putative	enzyme activity, inhibitor, absorbance	–	0.15
Cc1nc2ccc(Cl)cc2c(=O)n1NC(=O)CCl	F2	enzyme activity, inhibitor	–	83.9
O=C(CCN(Cc1cccnc1)Cc1ccc2c(c1)OCO2)NO	MEP1B	enzyme activity, inhibitor	–	9.65
O=c1cc(-c2ccccc2)oc2ccc3ccccc3c12	CDK7 with cyclin H	enzyme activity, inhibitor, ADP detection	–	2.97
Cc1nc2ccccc2n1Cc1nc(C(=O)NO)co1	HDAC6	enzyme activity, inhibitor	–	3.71

SMILES	target	test	conditions	IC50 [µM]
COC(=O)C1=C(C)NC(C)=C(C(=O)OCCN(C)Cc2ccccc2)C1c1cccc([N+](=O)[O-])c1 (stereo not drawn)	KCNK18	ion flux, inhibitor	–	21.9
NC(=O)c1cccc(-c2cccc(OC(=O)NC3CCCCC3)c2)c1	Liver carboxylesterase 1 (CES1, Homo sapiens, UniProt P23141)	enzyme activity, inhibitor	–	0.039
COc1cc(/C=C2\SC(=O)NC2=O)cc(F)c1OCCNc1nc2c(cnn2C2CCCC2)c(=O)[nH]1	PDE4D	enzyme activity, inhibitor	–	0.765
CC(C)=CCC[C@@H](C)c1ccc(C)c(O)c1	UDP-glucuronosyltransferase 2B7 (UGT2B7, Homo sapiens, UniProt P16662)	enzyme activity, inhibitor	1 h	42.1
COCCOC(=O)C1=C(C)NC(C)=C(C(=O)OC(C)C)C1c1cccc([N+](=O)[O-])c1 (stereo not drawn)	Potassium channel subfamily K member 9 (KCNK9, Homo sapiens, UniProt Q9NPC2)	ion flux, inhibitor	–	> 30
CCCON(Cc1ccc(C(=O)NO)cc1)C(=O)Nc1ccc(N(C)C)cc1	HDAC6	enzyme activity, inhibitor, fluorescence	–	0.022
COc1ccc(-c2coc(-c3cc(OC(F)(F)F)ccc3-n3cncn3)n2)cc1OC	GRM7	calcium signal, antagonist	–	> 10
CCOC(=O)C1=C(C)NC(C)=C(C(=O)OC)C1c1cccc([N+](=O)[O-])c1 (stereo not drawn)	KCNK18	ion flux, inhibitor	–	19.8
CN(C)C/C=C/C(=O)Nc1ccc(C(=O)N2CC[C@@H](Nc3ncc(Cl)c(-c4c[nH]c5ccccc45)n3)C2)cc1	CDK7 with cyclin H	enzyme activity, inhibitor, FRET	–	0.00633
COc1ccc([C@@H]2CN(C(=O)[C@@H](O)CO)C[C@@]2(C)[C@@H](C)O)cc1OC1CN(c2ccc(C)cn2)C1	PDE4D	enzyme activity, inhibitor	–	0.00014
O=C(N[C@@H](Cc1c[nH]c2ccccc12)C(=O)O)c1ccc(Cl)cc1	Free fatty acid receptor 3 (FFAR3, Homo sapiens, UniProt O14843)	GTPγS binding, antagonist	cell membranes	> 31.6
COc1ccc(-c2nnc(-c3cc(OC(F)(F)F)ccc3-n3ccnc3)o2)cc1OC	GRM7	calcium signal, antagonist	–	0.6
CC/C=C\C/C=C\C/C=C\C/C=C\C/C=C\CCCC(=O)O	DNA-directed DNA polymerase (Enterobacteria phage T4, UniProt P04415)	enzyme activity, inhibitor	–	> 100
N#Cc1nc(NCc2cccc(-c3cn(S(=O)(=O)c4ccccc4)c4ccccc34)c2)c2ncn(CCCO)c2n1	Cathepsin B-like cysteine protease (Trypanosoma brucei, UniProt Q6R7Z5)	enzyme activity, inhibitor	–	> 15
Nc1ccc(-c2ccncc2)cc1NC(=O)N1CCCC1	HDAC6	enzyme activity, inhibitor	–	> 33.3
COc1ccc2c(Oc3ccc4c(C(=O)Nc5ccccc5N)cccc4c3)ccnc2c1	Tyrosine-protein kinase SYK (SYK, Homo sapiens, UniProt P43405)	enzyme activity, inhibitor	–	> 0.5
CNCCCOc1cc2nc(N3CCCN(C)CC3)nc(NC3CCN(C)CC3)c2cc1OC	Histone-lysine N-methyltransferase EHMT2 (EHMT2, Homo sapiens, UniProt Q96KQ7)	enzyme activity, inhibitor	–	0.045
CC#Cc1cncc(-c2ccc3c(c2)[C@@]2(N=C(C)C(N)=N2)[C@]2(CC[C@H](OC)CC2)C3)c1	Cathepsin D (CTSD, Homo sapiens, UniProt P07339)	enzyme activity, inhibitor	–	16.1
COc1ccc2cc(/C=N/n3c(C)nc4ccc(Br)cc4c3=O)ccc2c1	F2	enzyme activity, inhibitor	–	51.9
O=c1cc(-c2ccccc2)oc2c1ccc1ccccc12	CDK7 with cyclin H	enzyme activity, inhibitor, ADP detection	–	> 100
CC[C@@H](C(=O)Nc1ccc(C(N)=O)c(F)c1)n1cc(OC)c(-c2cc(Cl)ccc2-n2cc(C(F)(F)F)nn2)cc1=O	F2	enzyme activity, inhibitor	–	6.6
